Screens: PubChem, Broad Institute
A selection: hits, their analogues and other compounds. The true share with any hit is near 3.8%.
FGF22 binding: shifts melting point of recombinant human FGF22 | recombinant FGF22 thermal shift, SYPRO orange fluorescence; percent of sucrose octasulfate shift, DMSO zero | 1.5% of 340,000 active | Q9HCT0 | activity (Tm shift, normalised), % at 9.99 µM;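 active = mean Tm shift, scaled 0 neutral to 100 positive control, at about 1.3% or above, every replicate too, limit read from the data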
Target sequence (Q9HCT0 whole entry, looked up): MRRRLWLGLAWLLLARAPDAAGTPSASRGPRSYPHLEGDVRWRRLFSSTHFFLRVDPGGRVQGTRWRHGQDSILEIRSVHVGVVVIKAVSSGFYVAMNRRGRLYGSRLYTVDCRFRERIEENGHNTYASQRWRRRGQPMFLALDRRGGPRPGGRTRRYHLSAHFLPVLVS
SIRT5 block: blocks human SIRT5 desuccinylation of peptide. Q9NXA8. Purified SirT5, succinyl-peptide AMC, trypsin-coupled fluorescence. inhibition, % at 15 µM. 1.1% of 330,000 active. AID 652115; in the data active = inhibition above about 15%
Target sequence (Q9NXA8 whole entry, looked up): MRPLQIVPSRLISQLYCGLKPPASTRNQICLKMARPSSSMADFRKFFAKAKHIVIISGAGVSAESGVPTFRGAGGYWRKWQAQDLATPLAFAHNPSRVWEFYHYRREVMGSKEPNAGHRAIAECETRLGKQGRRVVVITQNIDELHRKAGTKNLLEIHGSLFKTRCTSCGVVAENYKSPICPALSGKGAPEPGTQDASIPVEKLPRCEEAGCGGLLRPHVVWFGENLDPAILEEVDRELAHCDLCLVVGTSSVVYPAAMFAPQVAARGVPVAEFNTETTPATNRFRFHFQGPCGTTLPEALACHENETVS
FN deposition inh: fibronectin deposition inhibition; AH1F fibroblasts, Alexa488-fibronectin deposition fluorescence, overnight; AID 743247; inhibition, % at 12.6 µM; 0.086% of 350,000 active;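 active = mean inhibition across replicates of 30% or more, regardless of how many single replicates reach that level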
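test system = AH1F fibroblasts assembling fluorescent fibronectin matrix | quantity = 10000 AH1F cells per well | buffer or medium = DMEM plus 2% serum, read in PBS | doses = single dose, pinned | incubation = 1 h cell attachment, overnight exposure to compound and label | detection = fluorescence at 485 nm excitation, 525 nm emission | read-out basis = inhibition from reduced deposited-fibronectin fluorescence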
DENV2 CPE rescue: inhibitors of DENV2 cytopathic effect. DENV2-infected cells, cytopathic effect rescue, plate reader. CPE inhibition, % at 9.99 µM. 1.7% of 350,000 active; in the data active = CPE inhibition above about 20%, passing the limit was not always enough; tested in BHK-21 cells
ARNT TACC3 PPI: disrupts binding between human ARNT and TACC3; Q9Y6A5; AlphaScreen His-ARNT PAS-B/GST-TACC3 binding, luminescence; TACC3 fragment carries E629A point mutation; inhibition, % at 9.99 µM; 0.66% of 390,000 active; AID 623870;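 active = mean inhibition of replicates at least 50% and at least half of replicates each reaching 50%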
Xi reactivation: X-chromosome reactivation activator | XiGFP mouse fibroblasts, % GFP-positive cells imaging, 3 d; cells co-treated with 5-aza-dC sensitizer; scaled so ellipticine positive control = 100% | activation, % at 7.58 µM | 0.055% of 360,000 active | AID 743238;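 active = mean normalized replicate activation at least 10% and every replicate at or above 10%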
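System: SV40-immortalized XiGFP fibroblast cells, line 68-5-11 / Incubation: 3-day compound exposure, then 15 min fixation at room temperature / Compound: single concentration per compound, delivered by pin transfer / Buffer or medium: DMEM plus 5-aza-dC sensitizer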
ARNT Alpha ctr-1: counter-screen for ARNT/TACC3 inhibitors: AlphaScreen artifacts. shares compounds with ARNT TACC3 PPI. His-ARNT PASB-GST AlphaScreen artifact counter-screen, luminescence. AC50, µM (highest dose often 68 µM). 50% of 1,200 active. AID 651705;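 active = every separate test run was called active for a drop in luminescence, with AC50 within twice the top valid dose, actives reach about 71 µM in these data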
ARNT Alpha ctr-2: produces AlphaScreen artifacts in ARNT-TACC3 counter-screen; Dual-tagged His-ARNT PASB-GST AlphaScreen artifact counter-screen; AID 720564; shares compounds with ARNT TACC3 PPI; 70% of 45 active; AC50, µM;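 active = luminescence drop, with half-maximal potency fitted within twice the sample's top valid dose, cut at about 70 µM in these data; inactive = the rest, including signal moving the wrong way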
A number is an active result.

How did O=C(Oc1c(CN2CCOCC2)cc(Cl)c2cccnc12)c1cccs1 do in these assays?
FGF22 binding: inactive; SIRT5 block: inactive; FN deposition inh: inactive; DENV2 CPE rescue: inactive; ARNT TACC3 PPI: 65; Xi reactivation: inactive; ARNT Alpha ctr-1: inactive

Results for O=C(CSc1ccc(-c2ccccn2)nn1)N1CCCC1 ?
FGF22 binding: inactive; SIRT5 block: inactive; FN deposition inh: inactive; DENV2 CPE rescue: inactive; ARNT TACC3 PPI: 84.9; Xi reactivation: inactive; ARNT Alpha ctr-1: 48.1µM; ARNT Alpha ctr-2: 23.2

What do the screens show for `Cc1ccccc1Cn1c(=O)n(CCCC(=O)NCc2ccco2)c(=O)c2sccc21`?
FN deposition inh: inactive; ARNT TACC3 PPI: inactive

Results for COC(=O)C[C@@H]1C[C@H]2c3cc(N(C)C)ccc3O[C@H]2[C@@H](CO)O1 ?
FGF22 binding: inactive; SIRT5 block: inactive; FN deposition inh: inactive; DENV2 CPE rescue: inactive; ARNT TACC3 PPI: 67.4; Xi reactivation: inactive; ARNT Alpha ctr-1: inactive

How did CNC[C@H]1Oc2c(NS(C)(=O)=O)cccc2C(=O)N(C)C[C@H]1C do in these assays?
FN deposition inh: inactive; Xi reactivation: inactive

What do the screens show for `O=C(C[C@H]1C[C@H]2c3cc(NS(=O)(=O)c4ccc(F)cc4)ccc3O[C@H]2[C@@H](CO)O1)NCc1cccnc1`?
FGF22 binding: inactive; SIRT5 block: inactive; FN deposition inh: inactive; DENV2 CPE rescue: inactive; ARNT TACC3 PPI: inactive; Xi reactivation: inactive

How did C[C@H](CO)N1C[C@H](C)[C@@H](CN(C)S(=O)(=O)c2ccccc2)OCCCC[C@H](C)Oc2ccc(NS(C)(=O)=O)cc2C1=O do in these assays?
FGF22 binding: inactive; SIRT5 block: inactive; DENV2 CPE rescue: inactive; ARNT TACC3 PPI: inactive; Xi reactivation: inactive

What do the screens show for `COc1ccc2c3c(n(C)c2c1)[C@H](CO)N(C(=O)c1cnccn1)CC31CCN(C(C)=O)CC1`?
FGF22 binding: inactive; SIRT5 block: inactive; DENV2 CPE rescue: inactive; Xi reactivation: inactive

How did O=C(CC(NCc1ccccn1)C(=O)O)Nc1ccccc1Cl (configuration not stated) do in these assays?
FGF22 binding: inactive; SIRT5 block: inactive; FN deposition inh: inactive; DENV2 CPE rescue: inactive; ARNT TACC3 PPI: 51; Xi reactivation: inactive; ARNT Alpha ctr-1: 13µM

Results for COc1ccc(OC)c(NC(=O)COC(=O)Cn2nnc(-c3ccccc3)n2)c1 ?
FGF22 binding: inactive; SIRT5 block: inactive; FN deposition inh: inactive; DENV2 CPE rescue: inactive; ARNT TACC3 PPI: active; Xi reactivation: inactive; ARNT Alpha ctr-1: inactive

How did Cc1cccc(S(=O)(=O)N[C@H]2CC[C@@H](CCn3cc(-c4ccccn4)nn3)O[C@@H]2CO)c1 do in these assays?
FGF22 binding: inactive; SIRT5 block: inactive; FN deposition inh: inactive; DENV2 CPE rescue: inactive; ARNT TACC3 PPI: 102; Xi reactivation: inactive; ARNT Alpha ctr-1: 44µM

What do the screens show for `COc1ccc(S(=O)(=O)Nc2ccc3c(c2)C(=O)N([C@@H](C)CO)C[C@H](C)[C@@H](CN(C)S(=O)(=O)c2ccc(OC)cc2)OCCCC[C@H](C)O3)cc1`?
FGF22 binding: inactive; FN deposition inh: inactive; DENV2 CPE rescue: inactive; ARNT TACC3 PPI: inactive; Xi reactivation: inactive

Results for Oc1ccc(CN2CCC(Cc3ccccc3)CC2)c2cccnc12 ?
FGF22 binding: inactive; SIRT5 block: inactive; DENV2 CPE rescue: inactive; Xi reactivation: inactive; ARNT Alpha ctr-1: 5µM

What do the screens show for `Cc1ccc(S(=O)(=O)N(C)C[C@@H]2OCCCC[C@H](C)Oc3ccc(NC(=O)CCC(F)(F)F)cc3C(=O)N([C@H](C)CO)C[C@@H]2C)cc1`?
SIRT5 block: inactive; FN deposition inh: inactive; DENV2 CPE rescue: inactive; ARNT TACC3 PPI: inactive; Xi reactivation: inactive

How did C/C=C/c1ccc2c(c1)O[C@@H](CN(C)C(C)=O)[C@H](C)CN([C@@H](C)CO)S2(=O)=O do in these assays?
FGF22 binding: inactive; SIRT5 block: inactive; FN deposition inh: inactive; DENV2 CPE rescue: inactive; ARNT TACC3 PPI: inactive; Xi reactivation: inactive

What do the screens show for `O=C(N[C@H]1CC[C@@H](CCn2cc(-c3ccccn3)nn2)O[C@H]1CO)c1ccncc1`?
FGF22 binding: inactive; SIRT5 block: inactive; FN deposition inh: inactive; DENV2 CPE rescue: inactive; ARNT TACC3 PPI: 65.3; Xi reactivation: inactive; ARNT Alpha ctr-1: 31.3µM

Results for NNC(=O)c1ccc(O)cc1O ?
FGF22 binding: inactive; SIRT5 block: inactive; FN deposition inh: inactive; DENV2 CPE rescue: inactive; ARNT TACC3 PPI: 56; Xi reactivation: inactive; ARNT Alpha ctr-1: inactive

How did C[C@H]1CN([C@@H](C)CO)C(=O)Cc2cc(NS(=O)(=O)c3cccs3)ccc2O[C@@H]1CN(C)Cc1ccc(C(F)(F)F)cc1 do in these assays?
FGF22 binding: inactive; SIRT5 block: inactive; DENV2 CPE rescue: inactive; ARNT TACC3 PPI: inactive; Xi reactivation: inactive

How did NS(=O)(=O)c1ccc(CCNC(=O)COC(=O)c2ccc([N+](=O)[O-])o2)cc1 do in these assays?
FGF22 binding: inactive; SIRT5 block: inactive; FN deposition inh: inactive; DENV2 CPE rescue: inactive; ARNT TACC3 PPI: 71.4; Xi reactivation: inactive; ARNT Alpha ctr-1: inactive

What do the screens show for `CC(C)CC(=O)NC(c1cccs1)c1ccc2cccnc2c1O` (configuration not stated)?
ARNT Alpha ctr-2: 7

Results for NS(=O)(=O)c1ccc(CCNC(=O)c2ccc3c(c2)OCO3)cc1 ?
FGF22 binding: inactive; SIRT5 block: inactive; FN deposition inh: inactive; DENV2 CPE rescue: inactive; ARNT TACC3 PPI: 41.4; Xi reactivation: inactive; ARNT Alpha ctr-1: inactive

What do the screens show for `CCC1=C(OC(=O)N(CC)CC)N2C(=O)OC(=NCC(=O)OC)[C@]2(Cc2ccccc2)[C@H]2C1=CC[C@H]1C(=O)N(C)C(=O)[C@H]12`?
FGF22 binding: inactive; FN deposition inh: inactive; DENV2 CPE rescue: inactive; Xi reactivation: inactive

Results for CC[C@H](C)[C@H](NC(N)=O)C(=O)NCCc1ccc(OC)cc1 ?
FGF22 binding: inactive; SIRT5 block: inactive; FN deposition inh: inactive; DENV2 CPE rescue: inactive; ARNT TACC3 PPI: inactive; Xi reactivation: inactive

Results for CO[C@H]1CN(C)C(=O)c2ccc(NC(C)=O)cc2OC[C@@H](C)N(C(=O)CN(C)C)C[C@H]1C ?
FN deposition inh: inactive; ARNT TACC3 PPI: inactive; Xi reactivation: inactive

How did NC(=O)c1ccsc1NC(=O)c1ccc2c(c1)CCCC2 do in these assays?
FGF22 binding: inactive; SIRT5 block: inactive; FN deposition inh: inactive; DENV2 CPE rescue: inactive; ARNT TACC3 PPI: inactive; Xi reactivation: inactive

How did C/C=C/c1ccccc1[C@H]1[C@@H](CO)N(C(=O)NC2CCCC2)[C@H]1C#N do in these assays?
SIRT5 block: inactive; FN deposition inh: inactive; DENV2 CPE rescue: inactive; Xi reactivation: inactive

Results for CCCNC(=O)C[C@H]1C[C@H]2c3cc(NC(=O)CC4CC4)ccc3O[C@H]2[C@H](CO)O1 ?
FGF22 binding: inactive; SIRT5 block: inactive; FN deposition inh: inactive; DENV2 CPE rescue: inactive; ARNT TACC3 PPI: inactive; Xi reactivation: inactive

Results for C[C@H](CO)N1C[C@H](C)[C@@H](CN(C)S(C)(=O)=O)Oc2ccc(NC(=O)Nc3ccc(F)cc3)cc2C1=O ?
FGF22 binding: inactive; DENV2 CPE rescue: inactive; ARNT TACC3 PPI: inactive; Xi reactivation: inactive

How did C[C@H](CO)N1C[C@H](C)[C@@H](CN(C)C(=O)c2cnccn2)Oc2cc(Br)ccc2S1(=O)=O do in these assays?
FGF22 binding: inactive; SIRT5 block: inactive; FN deposition inh: inactive; DENV2 CPE rescue: inactive; ARNT TACC3 PPI: inactive; Xi reactivation: inactive
